According to ChEMBL document CHEMBL4513216, “Probing the Open Global Health Chemical Diversity Library for Multistage-Active Starting Points for Next-Generation Antimalarials” (ACS Infect Dis, 2020):

assay: Toxicity liver stage against HepG2, at 10uM; format: cell-based; set-up: test concentration 10 uM, cell line HepG2-A16-CD81EGFP; settings: human, HepG2-A16-CD81EGFP cells; read-out: INHIBITION
How it was run: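 Uninfected HepG2-A16-CD81EGFP cells, 3 × 10^3 per well, 1536-well, plated on prespotted compound at 10 μM final, parasite-free screening media added to match infected plates; puromycin 10 μM positive, DMSO 0.5% negative; run in parallel with 48 h PbLuc assay at 37 °C, 5% CO2; viability by CellTiter-Glo luminescence, normalized to controls.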

In order of falling cytotoxicity at 10 µM:
1. CN1CCN(c2ncccc2CNc2ncccc2C#N)CC1  15.4%
2. CCOc1ccc(C(=O)N2CCC(Oc3ccccc3)(C(=O)O)CC2)o1  14.1%
3. O=C1Nc2ccccc2/C1=C1\CCCCCN1  13.6%
4. Cc1ccc(C2CSCCN2C(=O)c2ccnc(N(C)C)c2)o1 (stereo not given)  12.8%
5. O=C(NCc1cccs1)[C@]12COC[C@H]1CN(c1ncccn1)C2  11.6%
6. CCOCC(O)CN1CCN(C(=O)c2ccncc2)CC1 (stereo not given)  10%
7. Cc1cnc(N2CC[C@@H]3OC(COCC(=O)N(C)C)CC[C@@H]32)nc1 (stereo not given in full)  7.98%
8. Cn1cnc2c1CCN(c1ccnc(-c3ccccc3)n1)C2  7.51%
9. Cc1cc(C)c(C(=O)NC2CCN(c3ncccc3C#N)CC2)c(=O)[nH]1  7.24%
10. COc1ccc(CN2CCCC3(CCN(c4ccsc4)C3=O)C2)cc1 (stereo not given)  6.92%
11. Cc1cc(CN2C[C@H](OCC3CCOCC3)[C@H]3COC[C@H]32)oc1C  6.88%
12. CC(C)N(Cc1ccc(Cl)c(Cl)c1)C(=O)CCn1cncn1  6.63%
13. CC(=O)N(Cc1ncc(C)o1)C1CCN(Cc2nccn2C)C1 (stereo not given)  6.57%
14. Cc1ccccc1C(C)(C)CNC(=O)CCSc1nnnn1C  6.51%
15. CCN(Cc1ccco1)C(=O)C1=NN(c2ccccc2)C(=O)CN1  6.35%
16. OC1CCN(CCNc2ncc3c(n2)CCN3c2ccccc2)CC1  5.84%
17. CCc1nc(CNc2ccc(F)c(F)c2)no1  5.49%
18. Cc1noc(C)c1CN1C[C@@H](NC(=O)N(C)C)[C@H](C(C)C)C1  5.35%
19. Cc1nc(CN2CC[C@H]3[C@H]2CCN3c2nncs2)cs1  5.2%
20. Cc1cccc(C2CCCCN2C(=O)CCCS(C)(=O)=O)c1C (stereo not given)  4.96%
21. Cn1ccnc1C(O)(CCNCc1ccc(Cl)o1)C(F)(F)F (stereo not given)  4.91%
22. Cc1ccc2ncn(C(C)Cn3cccn3)c(=O)c2c1 (stereo not given)  4.4%
23. FC(F)Oc1ccc(NCc2nc(C3CC3)no2)c(OC(F)F)c1  4.19%
24. CCn1cc(C(=O)N2CCOC(c3nc(-c4cccs4)no3)C2)cn1 (stereo not given)  2.91%
25. CCc1n[nH]c(C2CN(C(=O)Cc3cccs3)CCO2)n1 (stereo not given)  2.83%
26. O=C(O)c1ccccc1-c1ccc(CN2CCC(CO)CC2)cn1  2.45%
27. O=C(Cc1cccc(Cl)c1)N[C@@H]1CCNC[C@H]1O  2.28%
28. CCOC(=O)[C@@H]1[C@@H](O)C(=O)N(C)C12CCN(C(=O)OC)CC2  1.97%
29. CC(C)(C)N1CC(C(=O)N2CC(Oc3ccc(F)cc3)C2)CC1=O (stereo not given)  1.88%
30. Cc1nc(Cn2c3c(ccc2=O)CC(N)CC3)cs1 (stereo not given)  1.88%
31. CCOc1nnc(CN2CCOC(CNc3cccnn3)C2)s1 (stereo not given)  1.82%
32. CN(Cc1ccccn1)C1CCCN(Cc2noc(C3CC3)n2)C1 (stereo not given)  1.82%
33. CCN1CCC2(CCC1=O)CN(c1cnc3ccccc3n1)CCN2C (stereo not given)  1.79%
34. O=C(C1CC1)N1CCC2(CCN2Cc2ccc(F)cc2)C1 (stereo not given)  1.55%
35. COc1ccc(OC)c(C2CCN(C(=O)C3CCS(=O)(=O)CC3)C2)c1 (stereo not given)  1.21%
36. Cc1nc(CN(C)c2nccc(C(F)(F)F)n2)cs1  1.15%
37. CCn1cc(NC(=O)N2CCN(C(=O)Oc3ccccc3)CC2)cn1  1.1%
38. CC(C)NC(=O)N1CCN2C(=O)N(Cc3ccc(F)cc3)C[C@H]2C1  0.88%
39. CC(C)N1CCC2(CC1)CC(NCc1ccccn1)c1ccccc1O2 (stereo not given)  0.806%
40. CC1CCCCN1C(=O)Cn1cc(I)cn1 (stereo not given)  0.687%
41. CCC(C)(COc1ncccc1Cl)NCC(=O)NC1CCCCC1 (stereo not given)  0.651%
42. CC1(C)CNC(=O)c2nc(C3CCCN(S(C)(=O)=O)C3)[nH]c2C1 (stereo not given)  0.611%
43. CN(C(=O)CCc1nc(C2CC2)no1)c1cc(C#N)c2ccccc2n1  0.55%
44. O=C1CCCc2cc(-c3csc(CCN4CCOC4=O)n3)ccc2N1  0.196%
45. Cc1cc(C(=O)NC2CCN(c3ncccc3C#N)CC2)on1  0.0456%
46. CN(Cc1cc[nH]n1)C(=O)c1cccc(CCC(C)(C)O)c1  -0.0174%
47. NC(=O)CC1CCCCN1C(=O)c1cccc(C(F)(F)F)c1 (stereo not given)  -1.03%
48. O=C(c1cccc(C2CCNC2)c1)N1CCC(c2ccncc2)CC1 (stereo not given)  -1.12%
49. O=C(NC1CC1)N1CCOCC2(C1)CN(c1ccccc1)C(=O)CO2 (stereo not given)  -1.37%
50. CN1CCN(C(=O)c2cc(-c3cnc(N4CCCC4)nc3)cn2C)CC1  -1.43%
51. CC(=O)N(C)C(c1cccc(F)c1)c1ccccn1 (stereo not given)  -1.63%
52. Cc1cc2nc(C(C)C)cc(N[C@H](C(N)=O)C(C)C)n2n1  -1.66%
53. Cc1ccc(NCc2cc(C#N)ccc2F)cc1-n1nnnc1C  -1.66%
54. O=C(NC1COC2(CCN(Cc3cccs3)CC2)C1)c1ccccn1 (stereo not given)  -2.19%
55. O=C(c1cocn1)N1C[C@@H]2CN(CC3CC3)CCO[C@@H]2C1  -2.29%
56. O=C(Nc1ccccc1)[C@H]1CN2CCC1C[C@@H]2Cn1cc(CO)nn1 (stereo not given in full)  -2.42%
57. COc1cc(C(C)=O)ccc1OCC(=O)N(CC(C)C#N)C1CC1 (stereo not given)  -2.45%
58. Cc1cc(C(=O)N2CCCC2c2c(C)nn(C)c2C)no1 (stereo not given)  -2.57%
59. c1cncc(COCc2nnc3n2CCN(CC2CC2)C3)c1  -3.03%
60. CC(C)(C)CC(=O)NCCn1ccc(-c2ccncc2)n1  -3.4%
61. O=S(=O)(c1ccc(F)cc1)N1CCCCC1c1cc[nH]n1 (stereo not given)  -3.55%
62. O=C(CC1CCN(CCN2CCCCC2)CC1)N1CCOCC1  -3.91%
63. CNC(=O)CN1CCC(NC2CSCCc3ccccc32)CC1 (stereo not given)  -4.28%
64. O=C(O)c1cc(-c2cc[nH]n2)cc(S(=O)(=O)N2CCCCCC2)c1  -4.88%
65. Cc1nc(CC(=O)NCc2csc(N3CCCC3)n2)cs1  -5.26%
66. CC(O)CN(C)C(=O)CCNC(=O)OC(C)(C)C (stereo not given)  -5.32%
67. CC(C)C(=O)N1CCC(c2nc(O)cc(-c3ccncc3)n2)CC1  -5.41%
68. CN(C)C(C(=O)NCc1cc(C(C)(C)C)n[nH]1)c1ccc(F)cc1 (stereo not given)  -5.54%
69. Cc1cnc(C(=O)N2CCCC3(CCN(c4cnn(C)c4)C3=O)C2)cn1 (stereo not given)  -5.79%
70. NC(=O)c1cccc(OCC(=O)NS(=O)(=O)c2ccc3c(c2)CCC3)c1  -6.22%
71. COc1ccc(OCC(=O)n2nc(C)c(C)c2C)cc1  -6.32%
72. O=S(=O)(NCCCN1CC=CC1)c1cncc(Cl)c1  -6.38%
73. CN(C)CCN1C(=O)CCC12CCCN(C(=O)c1cccnc1)CC2 (stereo not given)  -6.78%
74. CC(=O)NCCNc1cc(C)nc2cc(C)nn12  -6.91%
75. Cc1ccc(CN(C)C(=O)CN2CCOC(Cn3cncn3)C2)o1 (stereo not given)  -7.98%
76. COCCNCc1ccc(OCC(=O)NC(C)(C)C)cc1  -8.08%
77. CCOC(=O)C1CCN(C(=O)Cn2ccc3cc(Br)ccc32)CC1  -8.23%
78. CCn1nc2c(cc1=O)CN(CC(=O)Nc1nc(C)c(C)s1)CC2  -8.8%
79. COc1c(CNCC(O)c2ccccc2F)c(C(C)C)nn1C (stereo not given)  -8.91%
80. CC(C)c1ccc(OCC(=O)N2CCOCC2c2ncon2)cc1 (stereo not given)  -9.01%
81. Cc1nnc(CCNC(=O)c2coc(CN3CCOCC3)c2)s1  -9.21%
82. NC(=O)C1CCCN1C(=O)c1cccc2c1OCO2 (stereo not given)  -9.56%
83. Cc1nc(C)n(CC2CCCN2Cc2coc(-c3cccs3)n2)n1 (stereo not given)  -9.61%
84. COc1cccn(CC(=O)N(C)Cc2ccoc2)c1=O  -9.93%
85. Cc1nn(C)c(Cl)c1C(=O)NCC(c1ccsc1)N(C)C (stereo not given)  -10%
86. O=C(NCc1ccco1)[C@H]1C[C@H]2OCC[C@H]2N(C(=O)c2ccnnc2)C1  -10.3%
87. Cc1nc2c(c(NCC(c3cccnc3)N3CCOCC3)n1)CCNC2 (stereo not given)  -11.1%
88. Cc1ccc(C(=O)N2C[C@@H](C(=O)O)[C@H](c3ccncc3)C2)cc1F  -11.2%
89. Cc1nc(CN2CCN(C(=O)COCc3ccccc3)CC2)no1  -14.1%
90. COCC(C)NC(=O)Nc1cc(-c2ccccc2C)nn1CCO (stereo not given)  -14.3%
91. Cc1cc(C)n(C2CN(CC(O)c3ccc4c(c3)OCO4)C2)n1 (stereo not given)  -15.7%
92. CCc1ncc2c(n1)CN(Cc1ncc(C(C)(C)C)o1)CC2  -15.9%
93. CN(C)c1cc(CNC(=O)c2cnccn2)ccn1  -17.7%
94. COc1ccc(CN(Cc2cnn(C)c2)CC(C)C)cn1  -18.4%
95. CCc1nc(CN(C(C)=O)C2CCN(CCc3ccncc3)C2)no1 (stereo not given)  -22.3%
96. O=C(Nc1ccccn1)C1CCN(C(=O)COc2ccccc2F)C1 (stereo not given)  -24.6%
97. Cc1cnn(CC2CCCN2Cc2nc(N)c3ccccc3n2)c1 (stereo not given)  -29.5%
98. CN(Cc1ccccc1)C(=O)c1cc2c(c(S(N)(=O)=O)c1)CCC2  -41.5%
99. Cn1cc(NC(=O)NC2CCCN(c3ccccc3Cl)C2=O)cn1 (stereo not given)  -41.8%
100. COCCOc1ncccc1CNC(=O)N1CCOCC1  -43.8%
101. CC(C)[C@H](Nc1nc(C2CCCC2)nc2c1cnn2C)C(N)=O  -51.5%
102. Oc1cc(CNCCCN2CCCC2)nc2ccc(F)cc12  -56%
103. CS(=O)(=O)N[C@H]1CCO[C@]2(CCN(C(=O)c3ccccn3)C2)C1  -73.3%
104. Cc1ncnc2c1CCN(C(=O)N(C)C)CC2  -79.1%
105. Cc1cnc(C(=O)N2CC[C@H]3[C@@H]2CCC(=O)N3c2cccnc2)cn1  -81.9%
106. COCCN1CCOCC12CCN(C(=O)c1ccoc1)CC2  -84.6%
107. Cn1nnc2c1C(COCC1CC1)CN(C(=O)C1=CCCC1)C2 (stereo not given)  -102%
108. CN1CCN(Cc2cccnc2)C(=O)C12CCN(CC1CCOC1)CC2 (stereo not given)  -106%
109. Cc1cccc(-c2nnn3c2COC(CNS(=O)(=O)C2CC2)C3)c1 (stereo not given)  -110%
110. CNC(=O)c1cc2c(nc1N(C)C)CCN(C)CC2  -149%
